# Experimental data from ChEMBL document CHEMBL4689842, “EUbOPEN Chemogenomics Library wave 1” (2021).
# Test system: U2OS
# Test: Multiplex assay against U2OS
# Type: toxicity, cell-based
# Conditions: human
# Outline: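 Values for tubulin, mitochondrial-mass and membrane-permeability phenotypes are per cents of cells with healthy nuclei. These cells were identified by CellPathfinder machine-learning gating of live cells that had been stained at seeding with Hoechst33342, BioTracker Green Microtubule Cytoskeleton Dye, MitoTracker Red and Annexin V Alexa Fluor 680 and imaged on a CQ1 microscope at 37°C and 5% CO2 after compound addition. The gating first set Hoechst high-intensity objects apart from normal cells, then split normal cells into healthy, pyknosed or fragmented nuclei, and pyknosed cells into mitotic or apoptotic.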
# [1] = 12 h, 1 µM, compound concentration 1 uM, replicate 1
# [2] = 12 h, 1 µM, compound concentration 1 uM, replicate 2
# [3] = 12 h, 10 µM, compound concentration 10 uM, replicate 1
# [4] = 12 h, 10 µM, compound concentration 10 uM, replicate 2
# [5] = 24 h, 1 µM, compound concentration 1 uM, replicate 1
# [6] = 24 h, 1 µM, compound concentration 1 uM, replicate 2
# [7] = 24 h, 10 µM, compound concentration 10 uM, replicate 1
# [8] = 24 h, 10 µM, compound concentration 10 uM, replicate 2
# [9] = 48 h, 1 µM, compound concentration 1 uM, replicate 1
# [10] = 48 h, 1 µM, compound concentration 1 uM, replicate 2
# [11] = 48 h, 10 µM, compound concentration 10 uM, replicate 1
# [12] = 48 h, 10 µM, compound concentration 10 uM, replicate 2
smiles,measurement,setting,value
CCCS(=O)(=O)c1nc(NC2CC2)cc(-c2ccc3c(ccn3C3CC(C)(C)NC(C)(C)C3)c2)n1,Population Apoptotic (%),[1],39%
same,Population Fragmented Nuclei (%),[1],16%
same,Population Healthy Nuclei (%),[1],62%
same,Population Hoechst High Intensity Objects (%),[1],6%
same,Population Membrane Permeable-Phenotype (%),[1],8%
same,Population Mitochondria Different-Phenotype (%),[1],30%
same,Population Mitotic Cells (%),[1],60%
same,Population Normal (%),[1],93%
same,Population Pyknosed Nuclei (%),[1],21%
same,Population Tubulin-Different-Phenotype (%),[1],24%
same,Total Cell Count,[1],588
same,Population Apoptotic (%),[2],38%
same,Population Fragmented Nuclei (%),[2],14%
same,Population Healthy Nuclei (%),[2],71%
same,Population Hoechst High Intensity Objects (%),[2],5%
same,Population Membrane Permeable-Phenotype (%),[2],5%
same,Population Mitochondria Different-Phenotype (%),[2],41%
same,Population Mitotic Cells (%),[2],61%
same,Population Normal (%),[2],94%
same,Population Pyknosed Nuclei (%),[2],13%
same,Population Tubulin-Different-Phenotype (%),[2],29%
same,Total Cell Count,[2],1044
same,Population Apoptotic (%),[3],86%
same,Population Fragmented Nuclei (%),[3],83%
same,Population Healthy Nuclei (%),[3],0%
same,Population Hoechst High Intensity Objects (%),[3],6%
same,Population Membrane Permeable-Phenotype (%),[3],0%
same,Population Mitochondria Different-Phenotype (%),[3],0%
same,Population Mitotic Cells (%),[3],13%
same,Population Normal (%),[3],93%
same,Population Pyknosed Nuclei (%),[3],16%
same,Population Tubulin-Different-Phenotype (%),[3],0%
same,Total Cell Count,[3],142
same,Population Apoptotic (%),[4],92%
same,Population Fragmented Nuclei (%),[4],75%
same,Population Healthy Nuclei (%),[4],4%
same,Population Hoechst High Intensity Objects (%),[4],7%
same,Population Membrane Permeable-Phenotype (%),[4],100%
same,Population Mitochondria Different-Phenotype (%),[4],38%
same,Population Mitotic Cells (%),[4],7%
same,Population Normal (%),[4],92%
same,Population Pyknosed Nuclei (%),[4],19%
same,Population Tubulin-Different-Phenotype (%),[4],84%
same,Total Cell Count,[4],101
same,Population Apoptotic (%),[5],50%
same,Population Fragmented Nuclei (%),[5],16%
same,Population Healthy Nuclei (%),[5],67%
same,Population Hoechst High Intensity Objects (%),[5],10%
same,Population Membrane Permeable-Phenotype (%),[5],5%
same,Population Mitotic Cells (%),[5],50%
same,Population Normal (%),[5],89%
same,Population Pyknosed Nuclei (%),[5],16%
same,Population Tubulin-Different-Phenotype (%),[5],9%
same,Total Cell Count,[5],749
same,Population Apoptotic (%),[6],22%
same,Population Fragmented Nuclei (%),[6],15%
same,Population Healthy Nuclei (%),[6],66%
same,Population Hoechst High Intensity Objects (%),[6],5%
same,Population Membrane Permeable-Phenotype (%),[6],10%
same,Population Mitochondria Different-Phenotype (%),[6],21%
same,Population Mitotic Cells (%),[6],77%
same,Population Normal (%),[6],94%
same,Population Pyknosed Nuclei (%),[6],18%
same,Population Tubulin-Different-Phenotype (%),[6],29%
same,Total Cell Count,[6],1113
same,Population Apoptotic (%),[7],86%
same,Population Fragmented Nuclei (%),[7],80%
same,Population Healthy Nuclei (%),[7],0%
same,Population Hoechst High Intensity Objects (%),[7],6%
same,Population Membrane Permeable-Phenotype (%),[7],100%
same,Population Mitochondria Different-Phenotype (%),[7],25%
same,Population Mitotic Cells (%),[7],13%
same,Population Normal (%),[7],93%
same,Population Pyknosed Nuclei (%),[7],18%
same,Population Tubulin-Different-Phenotype (%),[7],100%
same,Total Cell Count,[7],151
same,Population Apoptotic (%),[8],90%
same,Population Fragmented Nuclei (%),[8],73%
same,Population Healthy Nuclei (%),[8],10%
same,Population Hoechst High Intensity Objects (%),[8],7%
same,Population Membrane Permeable-Phenotype (%),[8],96%
same,Population Mitochondria Different-Phenotype (%),[8],75%
same,Population Mitotic Cells (%),[8],10%
same,Population Normal (%),[8],92%
same,Population Pyknosed Nuclei (%),[8],15%
same,Population Tubulin-Different-Phenotype (%),[8],96%
same,Total Cell Count,[8],104
same,Population Apoptotic (%),[9],37%
same,Population Fragmented Nuclei (%),[9],16%
same,Population Healthy Nuclei (%),[9],69%
same,Population Hoechst High Intensity Objects (%),[9],6%
same,Population Membrane Permeable-Phenotype (%),[9],5%
same,Population Mitochondria Different-Phenotype (%),[9],15%
same,Population Mitotic Cells (%),[9],62%
same,Population Normal (%),[9],93%
same,Population Pyknosed Nuclei (%),[9],14%
same,Population Tubulin-Different-Phenotype (%),[9],14%
same,Total Cell Count,[9],831
same,Population Apoptotic (%),[10],58%
same,Population Fragmented Nuclei (%),[10],11%
same,Population Healthy Nuclei (%),[10],68%
same,Population Hoechst High Intensity Objects (%),[10],8%
same,Population Membrane Permeable-Phenotype (%),[10],24%
same,Population Mitochondria Different-Phenotype (%),[10],17%
same,Population Mitotic Cells (%),[10],41%
same,Population Normal (%),[10],91%
same,Population Pyknosed Nuclei (%),[10],20%
same,Population Tubulin-Different-Phenotype (%),[10],23%
same,Total Cell Count,[10],1197
same,Population Apoptotic (%),[11],90%
same,Population Fragmented Nuclei (%),[11],81%
same,Population Healthy Nuclei (%),[11],1%
same,Population Hoechst High Intensity Objects (%),[11],7%
same,Population Membrane Permeable-Phenotype (%),[11],100%
same,Population Mitochondria Different-Phenotype (%),[11],37%
same,Population Mitotic Cells (%),[11],9%
same,Population Normal (%),[11],92%
same,Population Pyknosed Nuclei (%),[11],16%
same,Population Tubulin-Different-Phenotype (%),[11],75%
same,Total Cell Count,[11],198
same,Population Apoptotic (%),[12],80%
same,Population Fragmented Nuclei (%),[12],73%
same,Population Healthy Nuclei (%),[12],15%
same,Population Hoechst High Intensity Objects (%),[12],8%
same,Population Membrane Permeable-Phenotype (%),[12],97%
same,Population Mitochondria Different-Phenotype (%),[12],81%
same,Population Mitotic Cells (%),[12],19%
same,Population Normal (%),[12],91%
same,Population Pyknosed Nuclei (%),[12],10%
same,Population Tubulin-Different-Phenotype (%),[12],94%
same,Total Cell Count,[12],131
